The source of these data is ChEMBL document CHEMBL1154732, “A 4-aminoquinoline derivative that markedly sensitizes tumor cell killing by Akt inhibitors with a minimum cytotoxicity to non-cancer cells” (2010).

Common to all, as to assay type: functional
The subject of test [1] is MCF7. Nature of the test: Cytotoxicity against human MCF7 cells after 48 hrs by SRB assay in presence of 0.04 uM (E)-5-(benzo[d]thiazol-2-yl)-3-ethyl-2-(2-(methyl(phenyl)amino)vinyl)-1-phenyl-1H-benzo[d]imidazol-3-ium iodide. The following applies: MCF7, 48 h. An outline of the steps:
(§1)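 Breast cancer cells were grown in RPMI 1640 with 10% FBS and 2 mM L-glutamine at 37 °C, 5% CO2, seeded at 5000–10,000/well and allowed 24 h before dosing. Compounds were given as seven serially diluted concentrations for 48 h, with any partner drug held constant, at ≤0.1% final DMSO. Cells were TCA-fixed, SRB-stained and read at 515–564 nm. GI50 came from a variable-slope sigmoidal fit of growth relative to time-zero and untreated wells; values are means of triplicates from ≥3 experiments.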
On the technique in general: In SRB staining, fixed cells bind dye roughly in proportion to their protein.

Test [2] has as its system MCF7. Nature of the test: Cytotoxicity against human MCF7 cells after 48 hrs by SRB assay in presence of 0.4 uM 1-(1-(4-(7-phenyl-1H-imidazo[4,5-g]quinoxalin-6-yl)benzyl)piperidin-4-yl)-1H-benzo[d]imidazol-2(3H)-one. In outline:
as §1

The test system of test [3] is MCF7. Kind of test: Cytotoxicity against human MCF7 cells after 48 hrs by SRB assay in presence of 3.5 uM 4-(2-chloro-10H-phenoxazin-10-yl)-N,N-diethylbutan-1-amine hydrochloride. The following applies: MCF7, 48 h. In outline: as §1
For test [4], the system named is MCF7. Nature of the test: Cytotoxicity against human MCF7 cells after 48 hrs by SRB assay in presence of 0.5 uM 2-morpholino-8-phenyl-4H-chromen-4-one. The following applies: MCF7, 48 h. An outline of the steps: as §1
The nature of test [5]: Cytotoxicity against human 184B5 cells after 48 hrs by SRB assay. The following applies: 184B5, 48 h. In outline:
(§2)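 184B5 immortalized breast epithelial cells were grown in mammary epithelial basal medium with MEGM supplements at 37 °C, 5% CO2. Cells (5000–10,000/well) were preincubated 24 h, then exposed to seven concentrations for 48 h, with the listed partner drug fixed at its stated level. Cells were TCA-fixed, SRB-stained and read at 515–564 nm. Final DMSO was ≤0.1%.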

Test [6] in a line: Cytotoxicity against human 184B5 cells after 48 hrs by SRB assay in presence of 0.04 uM (E)-5-(benzo[d]thiazol-2-yl)-3-ethyl-2-(2-(methyl(phenyl)amino)vinyl)-1-phenyl-1H-benzo[d]imidazol-3-ium iodide. The following applies: 184B5, 48 h. In outline:
as §2

Test [7] in a line: Cytotoxicity against human 184B5 cells after 48 hrs by SRB assay in presence of 0.4 uM 1-(1-(4-(7-phenyl-1H-imidazo[4,5-g]quinoxalin-6-yl)benzyl)piperidin-4-yl)-1H-benzo[d]imidazol-2(3H)-one. In outline: as §2
Test [8] can be described thus: Cytotoxicity against human 184B5 cells after 48 hrs by SRB assay in presence of 3.5 uM 4-(2-chloro-10H-phenoxazin-10-yl)-N,N-diethylbutan-1-amine hydrochloride. The settings on record: 184B5, 48 h. An outline of the steps:
as §2

Test [9] is described as follows: Cytotoxicity against human 184B5 cells after 48 hrs by SRB assay in presence of 0.5 uM 2-morpholino-8-phenyl-4H-chromen-4-one. The following applies: 184B5, 48 h. In outline: as §2
In test [10] the test system is MDA-MB-468. Kind of test: Cytotoxicity against human MDA-MB-468 cells after 48 hrs by SRB assay. The following applies: MDA-MB-468, 48 h. In outline: as §1
The subject of test [11] is MDA-MB-468. Kind of test: Cytotoxicity against human MDA-MB-468 cells after 48 hrs by SRB assay in presence of 0.04 uM (E)-5-(benzo[d]thiazol-2-yl)-3-ethyl-2-(2-(methyl(phenyl)amino)vinyl)-1-phenyl-1H-benzo[d]imidazol-3-ium iodide. The settings on record: MDA-MB-468, 48 h. In outline: as §1
In test [12] the test system is MDA-MB-468. Kind of test: Cytotoxicity against human MDA-MB-468 cells after 48 hrs by SRB assay in presence of 0.4 uM 1-(1-(4-(7-phenyl-1H-imidazo[4,5-g]quinoxalin-6-yl)benzyl)piperidin-4-yl)-1H-benzo[d]imidazol-2(3H)-one. An outline of the steps:
as §1

Test [13] has as its system MDA-MB-468. Kind of test: Cytotoxicity against human MDA-MB-468 cells after 48 hrs by SRB assay in presence of 3.5 uM 4-(2-chloro-10H-phenoxazin-10-yl)-N,N-diethylbutan-1-amine hydrochloride. The following applies: MDA-MB-468, 48 h. An outline of the steps: as §1
The subject of test [14] is MDA-MB-468. Kind of test: Cytotoxicity against human MDA-MB-468 cells after 48 hrs by SRB assay in presence of 0.5 uM 2-morpholino-8-phenyl-4H-chromen-4-one. The settings on record: MDA-MB-468, 48 h. An outline of the steps:
as §1

Test [15] relates to MDA-MB-231. Nature of the test: Cytotoxicity against human MDA-MB-231 cells after 48 hrs by SRB assay. The settings on record: MDA-MB-231, 48 h. In outline:
as §1

Test [16] concerns MDA-MB-231. Kind of test: Cytotoxicity against human MDA-MB-231 cells after 48 hrs by SRB assay in presence of 0.04 uM (E)-5-(benzo[d]thiazol-2-yl)-3-ethyl-2-(2-(methyl(phenyl)amino)vinyl)-1-phenyl-1H-benzo[d]imidazol-3-ium iodide. The following applies: MDA-MB-231, 48 h. An outline of the steps:
as §1

The subject of test [17] is MDA-MB-231. Kind of test: Cytotoxicity against human MDA-MB-231 cells after 48 hrs by SRB assay in presence of 0.4 uM 1-(1-(4-(7-phenyl-1H-imidazo[4,5-g]quinoxalin-6-yl)benzyl)piperidin-4-yl)-1H-benzo[d]imidazol-2(3H)-one. An outline of the steps: as §1
Test [18] concerns MDA-MB-231. Kind of test: Cytotoxicity against human MDA-MB-231 cells after 48 hrs by SRB assay in presence of 3.5 uM 4-(2-chloro-10H-phenoxazin-10-yl)-N,N-diethylbutan-1-amine hydrochloride. The following applies: MDA-MB-231, 48 h. An outline of the steps:
as §1

The subject of test [19] is MDA-MB-231. Nature of the test: Cytotoxicity against human MDA-MB-231 cells after 48 hrs by SRB assay in presence of 0.5 uM 2-morpholino-8-phenyl-4H-chromen-4-one. The settings on record: MDA-MB-231, 48 h. In outline: as §1
The test system of test [20] is MCF7. Nature of the test: Cytotoxicity against human MCF7 cells after 48 hrs by SRB assay. The following applies: MCF7, 48 h. An outline of the steps: as §1

The GI50 is the concentration at which growth is held to half of that of the control.

As for `CCCCNc1ccnc2cc(Cl)ccc12`, the GI50 is 10.2 µM with MCF7 [1]; 5.6 µM in the test on MCF7 [2]; 11.4 µM in the test with MCF7 [3]; 9.55 µM in the test on MCF7 [4]; 18.4 µM in [5]; above 20 µM in [6]. Also, the GI50 in [7] is 16.6 µM; in [8] it was 19.4 µM; in [9] it was above 20 µM; in the test with MDA-MB-468 [10], 6.02 µM; with MDA-MB-468 [11], 3.95 µM; in the test on MDA-MB-468 [12], 7.09 µM. The GI50 in the test on MDA-MB-468 [13] was determined as 4.3 µM; in the test on MDA-MB-468 [14], 7.42 µM; in the test with MDA-MB-231 [15], 15.9 µM; in the test with MDA-MB-231 [16], 12.3 µM; in the test with MDA-MB-231 [17], 8.8 µM; with MDA-MB-231 [18], 6.5 µM. In addition, the 50% growth inhibitory concentration (GI50) in the test with MDA-MB-231 [19] came to 11.3 µM; with MCF7 [20], 8.45 µM.

Turning to `CN(C)CCNc1ccnc2cc(F)ccc12`, the GI50 in the test with MCF7 [1] was 2.56 µM; in the test with MCF7 [2], 1.73 µM; with MCF7 [3], 3.26 µM; in the test with MCF7 [4] it was 2.64 µM; in test [5] it was 40.4 µM; in [6], above 20 µM. Also, the GI50 in test [7] is above 20 µM; in test [8] it was above 20 µM; in test [9] it was above 20 µM; in the test on MDA-MB-468 [10], 8.73 µM; with MDA-MB-468 [11] it was 4.87 µM; with MDA-MB-468 [12], 4.95 µM. Also, the GI50 worked out at 4.61 µM in the test with MDA-MB-468 [13]; 7.62 µM in the test on MDA-MB-468 [14]; 7.08 µM with MDA-MB-231 [15]; 2.5 µM in the test on MDA-MB-231 [16]; 1.94 µM in the test with MDA-MB-231 [17]; 2 µM in the test with MDA-MB-231 [18]. In addition, the GI50 in the test on MDA-MB-231 [19] came out at 9.45 µM; in the test with MCF7 [20] it was 3.42 µM.

With `COc1ccc2c(NCCN(C)C)ccnc2c1`, the GI50 with MCF7 [1] is 3.54 µM; in the test with MCF7 [2] it was 1.82 µM; with MCF7 [3], 3.66 µM; in the test on MCF7 [4] it was 2.65 µM; in test [5], 44.6 µM; in [6], above 20 µM. For the same molecule, the GI50 in [7] is above 20 µM; in [8], above 20 µM; in test [9] it was above 20 µM; in the test on MDA-MB-468 [10] it was 4.8 µM; with MDA-MB-468 [11], 5.85 µM; in the test with MDA-MB-468 [12], 5.91 µM. Further, the GI50 came out at 5.66 µM with MDA-MB-468 [13]; 7.62 µM in the test on MDA-MB-468 [14]; 4.49 µM in the test with MDA-MB-231 [16]; 0.74 µM with MDA-MB-231 [17]; 1.24 µM with MDA-MB-231 [18]; 9.45 µM with MDA-MB-231 [19]. The same molecule had a GI50 in the test with MCF7 [20] of 3.89 µM.

For `CCCCNc1ccnc2cc(F)ccc12`, the GI50 with MCF7 [1] worked out at 5.78 µM; in the test on MCF7 [2], 1.63 µM; with MCF7 [3], 3.7 µM; in the test on MCF7 [4], 3.17 µM; in [5], 18.7 µM; in [6] it was 12.4 µM. The GI50 in [7] stood at 14.9 µM; in test [8] it was 8.19 µM; in [9] it was 12.5 µM; with MDA-MB-468 [10], 1.41 µM; in the test with MDA-MB-468 [11], 2.69 µM; with MDA-MB-468 [12] it was 2.09 µM. Further, the GI50 in the test on MDA-MB-468 [13] stood at 1.44 µM; in the test on MDA-MB-468 [14], 3.5 µM; in the test on MDA-MB-231 [15], 6.32 µM; with MDA-MB-231 [16], 7.25 µM; in the test with MDA-MB-231 [17] it was 5.63 µM; in the test with MDA-MB-231 [18], 3.74 µM. Further, the values for the GI50 in the test on MDA-MB-231 [19] and in the test on MCF7 [20] were 12.3 µM and 1.98 µM, respectively.

For `CN(C)CCNc1ccnc2cc(Cl)ccc12`, the GI50 in the test with MCF7 [1] is 4.96 µM; in the test with MCF7 [2] it was 3.32 µM; with MCF7 [3], 7.37 µM; in the test with MCF7 [4] it was 7.54 µM; in test [5] it was 44.5 µM; in [6], above 20 µM. Also, the GI50 was above 20 µM in test [7]; above 20 µM in test [8]; above 20 µM in test [9]; 13.3 µM in the test with MDA-MB-468 [10]; 3.43 µM in the test on MDA-MB-468 [11]; 6.5 µM with MDA-MB-468 [12]. For the same molecule, the GI50 worked out at 3.24 µM in the test on MDA-MB-468 [13]; 19.3 µM in the test with MDA-MB-468 [14]; 8.59 µM with MDA-MB-231 [15]; 5.66 µM in the test on MDA-MB-231 [16]; 2.87 µM with MDA-MB-231 [17]; 0.74 µM with MDA-MB-231 [18]. The GI50 in the test on MDA-MB-231 [19] was found to be 9.88 µM; in the test with MCF7 [20], 15.4 µM.

Turning to `CCN(CC)CCCC(C)Nc1ccnc2cc(Cl)ccc12` (stereo unspecified) [CHLOROQUINE PHOSPHATE], the GI50 is 7.54 µM in the test on MCF7 [1]; 5.51 µM in the test with MCF7 [2]; 11.8 µM in the test with MCF7 [3]; 7.71 µM in the test with MCF7 [4]; 76.1 µM in [5]; above 20 µM in test [6]. Moreover, the GI50 was above 20 µM in test [7]; above 20 µM in test [8]; above 20 µM in test [9]; 6.53 µM with MDA-MB-468 [11]; 6.83 µM in the test with MDA-MB-468 [12]; 2.81 µM in the test on MDA-MB-468 [13]. In addition, the concentration for 50% growth inhibition (GI50) in the test on MDA-MB-468 [14] turned out to be 9.14 µM; with MDA-MB-231 [16] it was 8.33 µM; in the test with MDA-MB-231 [17], 12.6 µM; in the test with MDA-MB-231 [18], 6.08 µM; in the test with MDA-MB-231 [19] it was 18.8 µM.
